From PubChem
CHO parental Ca: ATP-evoked calcium signal inhibitors, parental CHO, primary screen, counter-screen for OX1R antagonist project, cell-based, fluorescence, Fluo-8 calcium dye | parental CHO-K1, ATP-induced calcium, Fluo-8 fluorescence | inhibition, % at 5.6 µM | 330,000 compounds, 0.63% hits | AID 463079, 2010;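 active = inhibition above that plate's mean sample inhibition plus 3 SD, cut at about 26% in these data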
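Test system: untransfected parental CHO cell line. Compound: one dose, 5.6 µM nominal. Detection: intracellular calcium via Fluo-8 no-wash fluorescent dye. Measure: % inhibition. Benchmarks: ATP-challenged DMSO wells low, unchallenged DMSO wells high.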
TAAR1 antagonist: human TAAR1 antagonists, primary screen, Fluo-8 calcium fluorescence, CHO RD-HGA16 cells. Trace amine-associated receptor 1 (Homo sapiens), Q96RJ0. antagonist. inhibition, % at 3 µM. 360,000 compounds, 1.5% hits;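 active = inhibition above a per-plate cutoff, the mean inhibition of test compounds on that plate plus 3 SD, cut at about 49% in these data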
Target sequence (Q96RJ0 whole entry, looked up): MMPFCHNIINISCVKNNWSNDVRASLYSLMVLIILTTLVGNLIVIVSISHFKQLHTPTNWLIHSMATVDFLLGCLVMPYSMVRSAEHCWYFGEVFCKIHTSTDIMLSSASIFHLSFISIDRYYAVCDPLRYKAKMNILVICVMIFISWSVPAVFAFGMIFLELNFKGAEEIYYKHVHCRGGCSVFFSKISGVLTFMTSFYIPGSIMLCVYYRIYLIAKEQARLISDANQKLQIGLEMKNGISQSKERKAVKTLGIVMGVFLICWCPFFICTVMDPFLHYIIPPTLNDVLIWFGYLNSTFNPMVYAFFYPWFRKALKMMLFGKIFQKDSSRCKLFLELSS
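Assay system: CHO-derived RD-HGA16 cells stably expressing human TAAR1 plus Gα16. Timing: 140 s kinetic read after compound, 140 s after agonist. Technique: kinetic Fluo-8 calcium fluorescence measurement. Measure: % inhibition of agonist calcium response.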
TAAR1 agonist: human TAAR1 agonists, primary screen, Fluo-8 calcium fluorescence, CHO RD-HGA16 cells; AID 624467, 2012; 360,000 compounds, 0.99% hits; activation, % at 3 µM; vehicle wells 0%, saturating PEA agonist 100%; Trace amine-associated receptor 1 (Homo sapiens), Q96RJ0;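 active = activation above the mean activation of all test compounds in the run plus 3 SD, cut at about 38% in these data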
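Repeats: no replicates (n 1) | Material: CHO-derived RD-HGA16 cells with stable Gα16 and human TAAR1 | Technique: Kinetic Fluo-8 calcium fluorescence | Schedule: 17-24 h seeding, 75 min 37 °C dye, 30 min RT | Evaluation: % activation from peak over basal fluorescence ratio, DMSO-to-PEA scaled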
OX1R antag-1: antagonists of human orexin 1 receptor (OX1R); inhibition, % at 6.6 µM; OX1R-expressing cells, FRET antagonist read-out; Orexin/Hypocretin receptor type 1 (Homo sapiens), O43613; 330,000 compounds, 1.8% hits; in the data active = inhibition mostly above about 38%, no sharp cut-off; inactive = mostly below about 40%
OX1R antag-2: OX1R (HCRTR1) antagonists, primary screen, fluorescence, CHO/OX1R cells, Fluo-8 calcium, orexin A. Orexin/Hypocretin receptor type 1 (Homo sapiens), O43613. Fluo-8 calcium fluorescence. inhibition, % at 5 µM. 330,000 compounds, 0.43% hits. AID 434989, 2010;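 active = inhibition above its plate's threshold, mean inhibition of all tested compounds on the plate plus 3 SD, cut at about 37% in these data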
GPR7 antag: GPR7 receptor antagonists, primary screen, cell-based, fluorescence, single concentration; GPR7-expressing cells, fluorescence antagonist assay; inhibition, % at 4.4 µM; 290,000 compounds, 1.1% hits; in the data active = inhibition above about 16%, passing the limit was not always enough;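 also: cells stimulated with the agonist NPW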
Of the large screens only hits and unclear results are named; the others gave an inactive call. The list is not random: actives were taken first. Their share in the collection is about 4.5%.

Cc1ccc(C)c(-n2c3nc(=O)n(C)c(=O)c-3cc3ccccc32)c1	OX1R antag-1 63.0
COC(=O)c1cc2c(c3c4cc(OC)ccc4n(S(=O)(=O)c4ccc(F)cc4)c13)C(=O)N(C)C2	none (no result: CHO parental Ca, OX1R antag-1, OX1R antag-2, GPR7 antag)
C[C@H](CO)N1C[C@H](C)[C@H](CN(C)C(=O)Nc2ccc(F)cc2)Oc2c(NC(=O)c3ccc(-c4nccs4)cc3)cccc2C1=O	TAAR1 antagonist 54 (no result: GPR7 antag)
CSc1cccc(N2CC(C(=O)N(Cc3nnc(-c4ccccc4Cl)o3)C3CC3)CC2=O)c1 (centres undefined)	OX1R antag-1 58
CC(C)[C@@H](C)/C=C/[C@@H](C)[C@H]1CC[C@@H]2[C@]1(C)CCC1[C@]23C=C[C@]2(C[C@@H](O)CC[C@]12C)N(c1ccc(F)cn1)O3 (some centres undefined)	none (no result: CHO parental Ca, OX1R antag-1, OX1R antag-2, GPR7 antag)
CN(Cc1ccc2c(c1)CCCN2C)C(=O)[C@H]1O[C@@H](n2cnc3c(N)ncnc32)[C@H](O)[C@@H]1O	none (no result: CHO parental Ca, OX1R antag-1, OX1R antag-2, GPR7 antag)
CCn1c([N+](=O)[O-])nc2c1c(=O)[nH]c(=O)n2C	none (no result: CHO parental Ca, OX1R antag-1, OX1R antag-2)
COC(=O)[C@]12C[C@H](CC(=O)NCc3ccc(C)o3)C(=O)N(Cc3ccc4c(c3)OCO4)C1=C[C@H](COCc1ccccc1)O[C@@H]2C	none (no result: CHO parental Ca, OX1R antag-1, OX1R antag-2, GPR7 antag)
Cc1ccc(C(=O)OCC(=O)NNC(=O)c2ccc([N+](=O)[O-])cc2)o1	OX1R antag-1 40.9 (no result: GPR7 antag)
OCCN=c1cc(-c2ccccc2)oc2ccc(Cl)cc12	OX1R antag-1 47.0 (no result: TAAR1 antagonist, TAAR1 agonist)
COc1ccc(C(C(=O)NCc2ccccc2)N(Cc2ccco2)C(=O)c2snc(C(N)=O)c2N)cc1OC (centres undefined)	TAAR1 antagonist 57
Cc1ccc(NC(=O)c2ncn(CCCNCC3CCCO3)n2)cc1C (centres undefined)	none (no result: CHO parental Ca, OX1R antag-1, OX1R antag-2, GPR7 antag)
CC1Cc2ccccc2N1C(=O)C1CCCCN1S(=O)(=O)c1ccccc1 (centres undefined)	OX1R antag-1 49.2
CN1CCc2c(sc(NC(=O)c3ccc(S(=O)(=O)N4CCc5ccccc54)cc3)c2C(N)=O)C1	TAAR1 antagonist 50
CC(=O)/C=C1\N(C)c2ccc(C)cc2C1(C)C	CHO parental Ca 38.1
O=S(=O)(c1ccc(Cl)cc1)N1CCN(c2ncnc3sccc23)CC1	CHO parental Ca 46 (no result: GPR7 antag)
COc1cccc(OC)c1C(=O)Nc1ccc(Br)c(C(=O)c2ccccc2)c1	TAAR1 antagonist 53
CC1CCC2(CC1)NC(=O)N(CC(=O)Nc1ccc3c(c1)CCC3)C2=O (centres undefined)	none
O=C(c1ccc2oc(Cc3ccc(Cl)cc3)nc2c1)N1CCCCC1CCO (centres undefined)	none
COc1ccc(O)c(/C=N/Nc2nc3ccccc3[nH]2)c1	TAAR1 agonist 42
Cn1nnnc1Sc1ncnc2scc(-c3ccc([N+](=O)[O-])cc3)c12	OX1R antag-1 39 (no result: GPR7 antag)
O=C(O)/C=C\c1cn(-c2ccccc2)nc1-c1cc2ccccc2o1	OX1R antag-1 76.4
CC(C)C(=O)NC(=S)/C=C1/N(C)c2ccccc2C1(C)C	none
C=CCOC(=O)C(C#N)c1nc2ccccc2nc1N1CCN(Cc2ccccc2)CC1 (centres undefined)	none
CCOc1ccc(OCC(=O)N(CCC2=CCCCC2)c2c(N)n(Cc3ccccc3)c(=O)[nH]c2=O)cc1	none (no result: GPR7 antag)
CCN1CCN(c2nc3ccccc3nc2NS(=O)(=O)c2ccc(NC(C)=O)cc2)CC1	none
O=C(NCCCN1CCN(Cc2ccccc2)CC1)C1CCN(S(=O)(=O)N2CCC3(CC2)OCCO3)CC1	none
Cc1cccc(Nc2ccccc2C(=O)OCC(=O)NCc2ccco2)c1C	none
CCC(C)c1ccc(NC(=O)c2cccs2)cc1 (centres undefined)	OX1R antag-1 40
CCOc1ccccc1NC(=O)C(OC(=O)c1ccccc1O)c1ccccc1 (centres undefined)	none
O=C(CCc1nc(-c2ccccc2)no1)NCCc1ccccc1	none (no result: TAAR1 antagonist, TAAR1 agonist)
O=C(NCC1CCCO1)c1ccccc1S(=O)(=O)c1ccc([N+](=O)[O-])cc1 (centres undefined)	OX1R antag-1 76
Cc1cc(C(=O)N/N=C/c2c(C)[nH]n(-c3ccccc3)c2=O)n[nH]1	none
Cc1noc(C)c1COC(=O)c1ccccc1NC(=O)c1ccco1	none
Cc1ccc(NN2C(=O)C=C(c3ccc(Cl)cc3)C2=O)cc1	CHO parental Ca 68, TAAR1 antagonist 58, OX1R antag-2 73
